The text below walks through data of ChEMBL document CHEMBL1143713, “Antimitotic activities of 2-phenylindole-3-carbaldehydes in human breast cancer cells” (Bioorg Med Chem, 2007).

Calls of active or inactive are those of the source. The rule behind the calls is not given here.

The subject of test [1] is MDA-MB-231. The test can be described thus: Antiproliferative activity against human MDA-MB-231 cells after 4 days. The class given is functional, cell-based. The settings on record: MDA-MB-231, 96 h.
The test system of another test is MCF7. Briefly: Antiproliferative activity against human MCF7 cells after 5 days. Type of test: functional, cell-based. Conditions: MCF7, 120 h.
For test [2], the system named is MDA-MB-231. The test can be described thus: Cell cycle arrest in MDA-MB-231 cells by accumulation at G2/M phase after 24 hrs by flow cytometry. The class given is functional, cell-based. Conditions: Homo sapiens. The method, boiled down: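 MDA-MB 231 cells at 70–80% confluence exposed 24 h to compounds diluted from DMF stocks (0.1% DMF final), various concentrations, vincristine reference. Cells trypsinized, fixed in 70% ethanol, DNA-extracted, stained with propidium iodide ≥30 min at room temperature. 8000–15,000 events per sample by flow cytometry; sub-G1, G0/G1, S, G2/M fractions. Representative of two experiments.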

For another test, the target named is Tubulin. Briefly: Inhibition of tubulin polymerization by microplate assay. The class given is protein-complex assay, Homo sapiens. Put shortly: (§1)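 Commercial microplate tubulin kit in G-PEM buffer with 5% glycerol. Compounds from DMSO stocks, diluted 1:10 in G-PEM, added to wells prewarmed to 37 °C. Cold tubulin added; absorbance at 355 nm read every minute over about 28–30 min at 37 °C after shift from 2 °C. Solvent controls; colchicine and docetaxel as references.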

In test [3] the test system is U-87MG ATCC. Briefly: Effect on cell morphology in human U87 cells assessed as condensation of microtubule around the nucleus and loss of function at 50 nM after 3 hrs. Type of test: functional, cell-based. The method, boiled down:
(§2)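 U-87 MG glioma cells at 75% confluence treated 3 h at 37 °C; vehicle ethanol. Fixed in 4% paraformaldehyde, permeabilized with 1% Triton X-100. Chromatin stained with SYTOX Green; microtubules with mouse anti-α-tubulin and Cy5 goat anti-mouse antibody (1:200). Imaged by confocal laser scanning microscopy.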

The target in a further test is Tubulin (Homo sapiens) (UniProt P68371+Q9H4B7+P0DPH7+P68366+Q13509+Q71U36+P04350+Q3ZCM7+P07437+P68363+Q9BQE3+Q6PEY2+Q13885+Q9BVA1+Q9BUF5). Briefly: Inhibition of tubulin polymerization at 5 uM by microplate assay. Type of test: protein-complex assay. The method, boiled down:
as §1

Test [4] is described as follows: Inhibition of temperature-induced tubulin polymerization of calf brain. On the set-up: species or system Bos taurus. Put shortly:
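Tubulin from fresh calf brain cortex, purified by temperature-dependent polymerization/depolymerization cycles and checked by PAGE, in PEMG buffer. Supernatant mixed with compound in DMSO at varying concentrations, preincubated 15 min at 37 °C, chilled, then 25 mM GTP solution added. Temperature switched from 2 to 37 °C in cuvettes; turbidity at 350 nm over 20 min. Mean of two controls = 100%; IC50 from three independent experiments.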

In test [5] the test system is U-87MG ATCC. The test can be described thus: Effect on cell morphology in human U87 cells assessed as disruption of microtubule network and loss of function at 10 nM after 3 hrs. The class given is functional, cell-based. Put shortly:
as §2

Turning to `CCCCCCc1ccc2[nH]c(-c3ccc(C(F)(F)F)cc3)c(C=O)c2c1`, the IC50 in the test on MDA-MB-231 [1] amounted to 43 nM; in the test on MCF7, 22 nM.

Take `CCCCc1ccc2[nH]c(-c3ccc(OC)cc3)c(/C=N\C)c2c1`: the figures for the IC50 in the test on MDA-MB-231 [1], with MCF7 and against Tubulin were 6 nM, 27 nM and 1200 nM, respectively. Further, the result in the test with MDA-MB-231 [2] was Active.

With `CCCCc1ccc2[nH]c(-c3ccc(F)cc3)c(C=O)c2c1`, the IC50 was determined as 350 nM in the test on MDA-MB-231 [1] and 200 nM with MCF7.

As for `CCCCc1ccc2[nH]c(-c3ccc(OC)cc3)c(C=O)c2c1`, the concentration for half-maximal inhibition (IC50) with MDA-MB-231 [1] was 6.7 nM; in the test with MCF7 it was 22 nM. The outcome in the test on MDA-MB-231 [2] and in the test with U-87MG ATCC [3] was Active. Also, the inhibition on Tubulin (Homo sapiens) amounted to 23%.

For `Cc1ccc(-c2[nH]c3cc(Cl)ccc3c2C=O)cc1`, the values for the IC50 in the test with MDA-MB-231 [1] and in the test on MCF7 were 7.8 nM and 37 nM, respectively.

As for `COc1ccc(-c2[nH]c3cc(Cl)ccc3c2C=O)cc1`, the values for the IC50 in the test with MDA-MB-231 [1] and in the test on MCF7 were 27 nM and 65 nM, respectively.

Consider `CCCCc1ccc2[nH]c(-c3ccc(C(F)(F)F)cc3)c(/C=N\O)c2c1`, for which the IC50 was determined as 497 nM with MDA-MB-231 [1] and 1660 nM in the test on MCF7.

With `C/N=C\c1c(-c2ccc(OC)cc2)[nH]c2cc(OC)ccc12`, the values for the IC50 (in the test with MDA-MB-231 [1]; in test [4]; with MCF7) were 34 nM, 1800 nM and 220 nM, respectively.

As to `CCCCc1ccc2[nH]c(-c3ccc(C(F)(F)F)cc3)c(/C=N\C)c2c1`, the IC50 was determined as 32 nM in the test on MDA-MB-231 [1] and 140 nM in the test on MCF7.

Consider `COc1ccc2c(C=O)c(-c3ccc(OC)c(OC)c3)[nH]c2c1`, for which the figures for the IC50 in the test on MDA-MB-231 [1] and with MCF7 were 270 nM and 20 nM, respectively.

Consider `COc1ccc2c(C=O)c(-c3ccc(OC)c(O)c3)[nH]c2c1`, for which the IC50 came to 800 nM in the test on MDA-MB-231 [1] and 1650 nM in the test with MCF7.

Turning to `CCCCc1ccc2[nH]c(-c3ccc(C)cc3)c(C=O)c2c1`, the IC50 in the test with MDA-MB-231 [1] was found to be 34 nM; with MCF7, 54 nM. Besides, the outcome in the test with MDA-MB-231 [2] was Active.

For `CC[C@]1(O)C[C@H]2CN(CCc3c([nH]c4ccccc34)[C@@](C(=O)OC)(c3cc4c(cc3OC)N(C=O)[C@H]3[C@@](O)(C(=O)OC)[C@H](OC(C)=O)[C@]5(CC)C=CCN6CC[C@]43[C@@H]65)C2)C1`, the outcome in the test with MDA-MB-231 [2] and in the test on U-87MG ATCC [5] was Active.

Take `COc1ccc(-c2[nH]c3ccc(CC(C)C)cc3c2C=O)cc1`: the IC50 with MDA-MB-231 [1] amounted to 72 nM; in the test on MCF7, 180 nM.

With `COc1ccc(-c2[nH]c3ccc(C(C)(C)C)cc3c2C=O)cc1`, the IC50 in the test on MDA-MB-231 [1] was 280 nM; with MCF7, 580 nM.

As to `COc1ccc(-c2[nH]c3cc(OC)ccc3c2C=O)cc1`, the IC50 in the test with MDA-MB-231 [1] came to 35 nM; in test [4], 1500 nM; in the test with MCF7 it was 160 nM.

`COc1ccc(-c2[nH]c3cc(Cl)c(C)cc3c2C=O)cc1`: the IC50 with MDA-MB-231 [1] worked out at 26 nM; with MCF7, 62 nM.

As to `CCCCc1ccc2[nH]c(-c3ccc(C(F)(F)F)cc3)c(C=O)c2c1`, the values for the IC50 with MDA-MB-231 [1] and in the test on MCF7 were 33 nM and 66 nM, respectively. In the test with MDA-MB-231 [2], the outcome was Active. For the same compound, the outcome at Tubulin (Homo sapiens) was inactive.

For the compound `COc1ccc(-c2[nH]c3cc(F)ccc3c2C=O)cc1`, the IC50 in the test on MDA-MB-231 [1] worked out at 59 nM; in test [4], 1800 nM.

Turning to `CCCCCc1ccc2[nH]c(-c3ccc(OC)cc3)c(C=O)c2c1`, the figures for the IC50 in the test with MDA-MB-231 [1] and in the test with MCF7 were 5.5 nM and 20 nM, respectively.

With `CCCCCc1ccc2[nH]c(-c3ccc(OC)cc3)c(/C=N\C)c2c1`, the IC50 in the test with MDA-MB-231 [1] came out at 6 nM; in the test with MCF7, 21 nM.

Take `COc1cccc(-c2[nH]c3cc(OC)ccc3c2C=O)c1`: the IC50 worked out at 1030 nM in the test with MDA-MB-231 [1] and 390 nM in the test on MCF7.

For the compound `CCCCc1ccc(-c2[nH]c3ccc(CC)cc3c2C=O)cc1`, the results for the IC50 with MDA-MB-231 [1] and in the test with MCF7 were 300 nM and 200 nM, respectively.

Regarding `CCCCc1ccc2[nH]c(-c3ccc(OC)cc3)c(/C=N\O)c2c1`, the IC50 in the test with MDA-MB-231 [1] came out at 40 nM; in the test on MCF7 it was 212 nM. Also, in the test on MDA-MB-231 [2], the result was Active.

For the compound `Cc1ccc(-c2[nH]c3ccc(C)cc3c2C=O)cc1`, the IC50 with MDA-MB-231 [1] is 48 nM; in the test on MCF7, 165 nM.

Regarding `COc1ccc(-c2[nH]c3ccc(C(C)C)cc3c2C=O)cc1`, the IC50 in the test with MDA-MB-231 [1] turned out to be 29 nM; in the test with MCF7 it was 97 nM.

On to `CCCCc1ccc2[nH]c(-c3ccc(CC)cc3)c(C=O)c2c1`, for which the IC50 worked out at 27 nM with MDA-MB-231 [1] and 58 nM in the test with MCF7. In the test on MDA-MB-231 [2], the outcome was Active.

Consider `COc1ccc2c(C=O)c(-c3ccc(C)cc3)[nH]c2c1`, for which the IC50 was found to be 31 nM in the test with MDA-MB-231 [1] and 100 nM in the test with MCF7.

In the case of `COc1ccc(-c2[nH]c3ccc(C)cc3c2C=O)cc1`, the values for the IC50 in the test with MDA-MB-231 [1] and in the test with MCF7 were 86 nM and 140 nM, respectively. For the same compound, the result in the test on MDA-MB-231 [2] was Active.

In the case of `CCCCCc1ccc2[nH]c(-c3ccc(C(F)(F)F)cc3)c(C=O)c2c1`, the IC50 amounted to 42 nM with MDA-MB-231 [1] and 67 nM with MCF7.

Regarding `COc1ccc(-c2[nH]c3ccc(OC)cc3c2C=O)cc1`, in test [4], the IC50 came out at 4000 nM. In other words, the single-digit micromolar range.

On to `CCCCCCc1ccc2[nH]c(-c3ccc(OC)cc3)c(C=O)c2c1`, for which the IC50 with MDA-MB-231 [1] turned out to be 7.4 nM; in the test with MCF7, 6 nM. Further, the outcome in the test with MDA-MB-231 [2] was Active.

Consider `COc1ccc(-c2[nH]c3ccc(F)cc3c2C=O)cc1`, for which the IC50 in the test on MDA-MB-231 [1] was found to be 540 nM; in the test on MCF7, 240 nM.

With `CCCc1ccc2[nH]c(-c3ccc(OC)cc3)c(C=O)c2c1`, the figures for the IC50 in the test on MDA-MB-231 [1] and in the test with MCF7 were 20 nM and 54 nM, respectively.
